Legend:
Human alphaherpesvirus 1 [1] = assay: Antiviral activity against DNA polymerase mutant resistant to KOS(parental) was determined at a conc of 50 uM; type: functional
How it was run: (§1)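 HSV-infected HeLa BU cells seeded in 25-cm² flasks. The next day, virus was added at a multiplicity of 3–5 PFU/cell and allowed 1 h to adsorb. Virus was then removed and growth medium with or without drug was added. Cells were held at 37 °C for 24 h, then frozen at –70 °C until titration. Yield is expressed as PFU, % of untreated control.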

Human alphaherpesvirus 1 [2] = assay: Antiviral activity against DNA polymerase mutant resistant to PFA 1a (PFA) was determined at a conc of 50 uM; type: functional; how it was run: as §1
Human alphaherpesvirus 1 [3] = assay: Antiviral activity against DNA polymerase mutant resistant to PFA 3b(PFA) was determined at a conc of 50 uM; type: functional; how it was run: as §1
Human alphaherpesvirus 1 [4] = assay: Antiviral activity against DNA polymerase mutant resistant to PFA 5a(PFA) was determined at a conc of 50 uM; type: functional; how it was run: as §1
Human alphaherpesvirus 1 [5] = assay: Antiviral activity against HSV-1 kinase mutant resistant to B3(BVdU) was determined at a conc of 50 uM; type: functional; how it was run: as §1
Human alphaherpesvirus 1 [6] = assay: Antiviral activity against HSV-1 kinase mutant resistant to S1(ACV) was determined at a conc of 50 uM; type: functional; how it was run: as §1
Human alphaherpesvirus 1 [7] = assay: Antiviral activity against HSV-1 kinase mutant resistant to SCS(parental) was determined at a conc of 50 uM; type: functional; how it was run: as §1
Human alphaherpesvirus 1 [8] = assay: Antiviral activity against HSV-1 kinase mutant resistant to Tr7(ACV) was determined at a conc of 50 uM; type: functional; how it was run: as §1
Human alphaherpesvirus 1 [9] = assay: Antiviral activity against HSV-1 kinase mutant resistant to B3(BVdU) was determined at a conc of 30 uM; type: functional; how it was run: as §1
Human alphaherpesvirus 1 [10] = assay: Antiviral activity against HSV-1 kinase mutant resistant to SCS(parental) was determined at a conc of 30 uM; type: functional; how it was run: as §1
Human alphaherpesvirus 1 [11] = assay: Antiviral activity against HSV-1 kinase mutant resistant to Tr7(ACV) was determined at a conc of 30 uM; type: functional; how it was run: as §1
[12] = biological target: Cytidine deaminase (Homo sapiens) (UniProt P32320); assay: relative velocity was determined against deaminase purified from human acute myeloblastic leukemia cells
Human alphaherpesvirus 2 = assay: Antiviral activity against HSV-2 (333)was determined at a conc of 50 uM; type: functional; how it was run: as §1
Human alphaherpesvirus 1 [13] = assay: Antiviral activity against DNA polymerase mutant resistant to KOS(parental) was determined at a conc of 100 uM; type: functional; how it was run: as §1
Human alphaherpesvirus 1 [14] = assay: Antiviral activity against DNA polymerase mutant resistant to PFA 1a (PFA) was determined at a conc of 100 uM; type: functional; how it was run: as §1
Human alphaherpesvirus 1 [15] = assay: Antiviral activity against DNA polymerase mutant resistant to PFA 3b(PFA) was determined at a conc of 100 uM; type: functional; how it was run: as §1
Human alphaherpesvirus 1 [16] = assay: Antiviral activity against DNA polymerase mutant resistant to PFA 5a(PFA) was determined at a conc of 100 uM; type: functional; how it was run: as §1
Human alphaherpesvirus 1 [17] = assay: Antiviral activity against HSV-1 kinase mutant resistant to SCS(parental) was determined at a conc of 100 uM; type: functional; how it was run: as §1
Human alphaherpesvirus 1 [18] = assay: Antiviral activity against HSV-1 kinase mutant resistant to Tr7(ACV) was determined at a conc of 100 uM; type: functional; how it was run: as §1
Human alphaherpesvirus 1 [19] = assay: Antiviral activity against HSV-1 kinase mutant resistant to B3(BVdU) was determined at a conc of 100 uM; type: functional; how it was run: as §1
Human alphaherpesvirus 1 [20] = assay: Antiviral activity against HSV-1 kinase mutant resistant to S1(ACV) was determined at a conc of 100 uM; type: functional; how it was run: as §1
[21] = biological target: Cytidine deaminase (Homo sapiens) (UniProt P32320); assay: Relative velocity was determined against deaminase purified from human acute myeloblastic leukemia cells
[22] = test system: Thymidine kinase (Human herpesvirus 2); assay: Phosphorylating activity of viral HSV -2 (333) induced thymidine kinase relative to dThdK was determined; conditions: Human alphaherpesvirus 2

Cytidine deaminase (Homo sapiens), sequence (P32320 whole entry, looked up): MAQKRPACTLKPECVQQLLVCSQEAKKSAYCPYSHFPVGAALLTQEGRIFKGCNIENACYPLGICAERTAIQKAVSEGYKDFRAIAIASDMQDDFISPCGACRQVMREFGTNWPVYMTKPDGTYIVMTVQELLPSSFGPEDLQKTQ

Nc1nc2c(ncn2COCCO)c(=O)[nH]1 [ACYCLOVIR] showed a Control (Human alphaherpesvirus 1 [1]) of 3%, a Control (Human alphaherpesvirus 1 [2]) of 37% and a Control (Human alphaherpesvirus 1 [3]) of 63%. For the same molecule, the Control (Human alphaherpesvirus 1 [4]) was 21%, the Control (Human alphaherpesvirus 1 [5]) was 0.3% and the Control (Human alphaherpesvirus 1 [6]) was 18%. It also gave a Control (Human alphaherpesvirus 1 [7]) of 0.2% and a Control (Human alphaherpesvirus 1 [8]) of 10%.

Work on O=c1[nH]c(=O)n([C@H]2C[C@H](O)[C@@H](CO)O2)cc1/C=C/Br [BRIVUDINE] yielded a Control (Human alphaherpesvirus 1 [9]) of 52%, a Control (Human alphaherpesvirus 1 [10]) of 0.4% and a Control (Human alphaherpesvirus 1 [11]) of 0.8%.

Work on Nc1ccn([C@H]2C[C@H](O)[C@@H](CO)O2)c(=O)n1 yielded a Relative velocity [12] of 1.

C#Cc1cn(C2O[C@H](CO)[C@@H](O)[C@@H]2O)c(=O)nc1N (stereo not given in full) showed a Control (Human alphaherpesvirus 2) of 0.28%, a Control (Human alphaherpesvirus 1 [13]) of 0.06% and a Control (Human alphaherpesvirus 1 [1]) of 0.06%. It also gave a Control (Human alphaherpesvirus 1 [14]) of 0.04%, a Control (Human alphaherpesvirus 1 [2]) of 0.54% and a Control (Human alphaherpesvirus 1 [15]) of 0.04%. For the same molecule, the Control (Human alphaherpesvirus 1 [3]) was 0.36%, the Control (Human alphaherpesvirus 1 [16]) was 0.1% and the Control (Human alphaherpesvirus 1 [17]) was 0.12%. The Control (Human alphaherpesvirus 1 [18]) was 0.12%, the Control (Human alphaherpesvirus 1 [4]) was 0% and the Control (Human alphaherpesvirus 1 [5]) was 0.04%. For the same molecule, the Control (Human alphaherpesvirus 1 [6]) was 70%, the Control (Human alphaherpesvirus 1 [7]) was 0.38% and the Control (Human alphaherpesvirus 1 [8]) was 4.7%. The Control (Human alphaherpesvirus 1 [19]) was 0.06%, the Control (Human alphaherpesvirus 1 [20]) was 59% and the Relative velocity [21] was 0.02. The Relative velocity [22] was 30%.

Work on O=C(O)P(=O)(O)O [FOSCARNET] yielded a Control (Human alphaherpesvirus 1 [1]) of 2.9%, a Control (Human alphaherpesvirus 1 [2]) of 37% and a Control (Human alphaherpesvirus 1 [3]) of 24%. The Control (Human alphaherpesvirus 1 [4]) was 63%.
